Data taken from ChEMBL document CHEMBL1143425, “Paradoxical growth effect of caspofungin observed on biofilms and planktonic cells of five different Candida species” (2007).
Values after ≈ are worked out from the molar mass of the structure shown. Active and inactive are the calls of the source.

Legend:
[1] = tested on: Candida tropicalis; test: Antimicrobial activity against Candida tropicalis BR-A18 grown as planktonic cell after 48 hrs by XTT reduction assay; format: functional
In short: (§1)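 Planktonic broth microdilution followed CLSI M27-A2, with caspofungin dissolved in water. After 48 h, XTT-menadione was added to each well and plates were incubated 1 h at 35°C in the dark. Cells were pelleted by centrifugation and the supernatant was read at 490 nm. MIC was the lowest concentration giving a 50% drop in metabolic activity versus the drug-free control. PG was ≥20% of drug-free activity above the MIC.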

[2] = tested on: Candida albicans; test: Effect on morphology in Candida albicans grown as planktonic cells assessed as rounding and clumping at 16 ug/ml after 48 hrs; format: functional, organism-based
In short: (§2)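 Cells were taken from caspofungin-containing and drug-free wells of the planktonic broth microdilution test after 48 h. They were examined by light microscopy at ×400.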

[3] = tested on: Candida orthopsilosis; test: Antimicrobial activity against Candida orthopsilosis BR-A36 grown as biofilm assessed as concentration producing paradoxical growth after 48 hrs by XTT reduction assay; format: functional
In short: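 Sabouraud-grown cells were shaken overnight (18 h, 120 rpm, 35°C) in RPMI 1640 with MOPS at pH 7.0, then washed and set at ~1 × 10^7 cells/ml. Attachment lasted 1.5 h at 37°C, and growth ran 24 h before challenge. Caspofungin was added in RPMI at 2–1,024 μg/ml (10 doublings) for 48 h at 35°C with shaking. XTT-menadione was read at 490 nm after 1 h at 35°C in the dark, with blank wells subtracted. MIC was taken as 50% reduction versus drug-free wells, and PG as >50% of control above MIC. Assays were run in duplicate.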

[4] = tested on: Candida parapsilosis; test: Antimicrobial activity against Candida parapsilosis BR-A31 grown as planktonic cell assessed as paradoxical growth after 48 hrs by XTT reduction assay; format: functional, organism-based; in short: as §1
[5] = tested on: Candida albicans; test: Antimicrobial activity against Candida albicans BR-A4 grown as planktonic cell after 48 hrs by XTT reduction assay; format: functional
In short: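 Planktonic broth microdilution followed CLSI M27-A2, with caspofungin dissolved in water. After 48 h, XTT-menadione was added to the wells and plates were kept 1 h at 35°C in the dark. Plates were then centrifuged and supernatant A490 was read. MIC was the lowest concentration giving a 50% decrease in metabolic activity versus drug-free control. Paradoxical growth was defined as ≥20% of control activity above the MIC.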

[6] = tested on: Candida orthopsilosis; test: Antimicrobial activity against Candida orthopsilosis BR-A35 grown as planktonic cell assessed as paradoxical growth after 48 hrs by XTT reduction assay; format: functional, organism-based
In short: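 Planktonic cells were tested by CLSI M27-A2 broth microdilution with caspofungin in water, incubated 48 h. XTT-menadione was added to each well, plates were held 1 h at 35°C in the dark and centrifuged, and supernatant absorbance was read at 490 nm. MIC was defined as 50% decrease in metabolic activity versus drug-free control. PG was defined as ≥20% of control activity at concentrations above MIC.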

[7] = tested on: Candida orthopsilosis; test: Effect on morphology in Candida orthopsilosis grown as planktonic cells assessed as inhibition of hyphae and pseudohyphae at 64 ug/ml after 48 hrs; format: functional, organism-based; in short: as §2
[8] = tested on: Candida tropicalis; test: Antimicrobial activity against Candida tropicalis BR-A14 grown as biofilm after 48 hrs by XTT reduction assay; format: functional
In short: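 Clinical isolates were grown overnight (18 h, 35°C, 120 rpm) in RPMI 1640 with MOPS, pH 7.0, then washed and set to ~1 × 10^7 cells/ml. Cells attached for 1.5 h at 37°C, 75 rpm, then biofilms grew 24 h. Caspofungin was given as doubling dilutions of 2–1,024 μg/ml for 48 h at 35°C, 75 rpm. Read-out was XTT-menadione in PBS, 1 h at 35°C in the dark, A490, cell-free blank subtracted. MIC was a 50% drop in activity versus drug-free; PG was >50% of control above MIC. Run in duplicate.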

With `CC[C@H](C)C[C@H](C)CCCCCCCCC(=O)N[C@H]1C[C@@H](O)[C@@H](NCCN)NC(=O)[C@@H]2[C@@H](O)CCN2C(=O)[C@H]([C@H](O)CCN)NC(=O)[C@H]([C@H](O)[C@@H](O)c2ccc(O)cc2)NC(=O)[C@@H]2C[C@@H](O)CN2C(=O)[C@H]([C@@H](C)O)NC1=O` [CASPOFUNGIN] as the compound, how does the MIC [1] read?
The MIC was 0.5 mg/L (≈ 0.457 µM).

And the Activity [2]?
The Activity was “Active”.

And the Activity [3]?
Its Activity is 16 µg/mL.

What about the Activity [4] of the same compound?
Its Activity is “inactive”.

And the MIC [5]?
The MIC was 0.5 mg/L (≈ 0.457 µM).

And the Activity [6]?
Its Activity is “inactive”.

And the Activity [7]?
Its Activity is “Active”.

And the MIC [8]?
Its MIC is 256 mg/L (≈ 234 µM).
